Results from different studies.
Each line is one published result; the experiments were not run side by side. pIC50: −log10 of the molar value.
Cell line: A549

Structure (SMILES) | observed | method | time | pIC50
COc1c2c(cc3c1OCO3)[C@]13C=C[C@H](OC)C[C@H]1N(C2)C[C@H]3OC(=O)c1cccc(C)c1 | cell growth or viability | WST-1 | – | < 5.00
C=C(Cl)C(=O)Nc1cc(Nc2nc(N3CCSCC3)c3sccc3n2)c(OC)cc1N(C)CCN(C)C | cell growth or viability | MTT | – | 7.01
Cc1ccc(C)n1-c1ccc(C(=O)NNC=O)cc1 | cell growth or viability | MTT | 72 h | 3.66
O=C(O)c1ccc(-n2nc(-c3ccccc3O)nc2-c2ccccc2O)cc1 | cell growth or viability | MTT | 72 h | 4.92
O=c1[nH]cc(F)c(=O)[nH]1 | cell growth or viability | MTT | 48 h | 4.43
O=C(NC(=S)NCCNC(=S)NC(=O)c1ccc2ccccc2c1)c1ccc2ccccc2c1 | cell growth or viability | – | 48 h | 5.56
Cc1ccc(NC(=O)CSc2nnc(Cn3cnc4c3c(=O)n(C)c(=O)n4C)n2-c2ccccc2)c(C)c1 | cell growth or viability | MTT | – | 5.13
O=C(Nc1nnc(-c2cc3ccccc3[nH]2)s1)c1cc2c([nH]c3ccccc32)c(-c2ccc(F)cc2)n1 | cell growth or viability | MTT | 72 h | 5.44
CN1CCN(CCCn2cccc2/C=N/NC(=O)Nc2cc3c(Nc4ccc(F)c(Cl)c4)ncnc3cc2O[C@H]2CCOC2)CC1 | cell growth or viability | MTT | 72 h | 5.39
COc1ccc(NC(=O)Nc2ccc(OCc3ncc(C)c(OC)c3C)cc2)cc1 | cell growth or viability | MTT | 72 h | 4.89
COc1ccccc1/C=C/CNCC(O)COc1cccc2ncccc12 (stereo not drawn) | cell growth or viability | CCK-8 | 72 h | 4.55
C#Cc1cccc(Nc2ncnc3cc(OCCOC)c(OCCOC)cc23)c1 | cell growth or viability | MTT | – | 4.71
Cc1ccc(-c2nn(-c3ccc(S(C)(=O)=O)cc3)cc2/C=N\N=c2/[nH]c(-c3ccc([N+](=O)[O-])cc3)cs2)cc1 | cell growth or viability | MTT | 48 h | 4.24
COc1ccccc1/C=C/CNCC(O)COc1ccc2[nH]c3ccccc3c2c1 (stereo not drawn) | cell growth or viability | CCK-8 | 72 h | 5.04
CCN(CC)C/C=N/NC(=O)Nc1cc2c(Nc3ccc(F)c(Cl)c3)ncnc2cc1O[C@H]1CCOC1 | cell growth or viability | MTT | 72 h | 5.36
COc1ccc2c(c1)/C(=N/NC(=O)c1cc3ccccc3[nH]1)C(=O)N2 | cell growth or viability | – | – | 5.18
Oc1ncnc2cc(Nc3nc(-c4ccc(F)cc4)cs3)ccc12 | cell growth or viability | MTT | – | 4.72
COC(=O)/C=C1\S/C(=N\C(=O)c2ccc3ccccc3c2)N(C2CCCCC2)C1=O | cell growth or viability | – | 48 h | 4.87
COCCCOc1ccnc(COc2ccc(NC(=O)Nc3cccc(C(F)(F)F)c3)cc2)c1C | cell growth or viability | MTT | 72 h | 5.36

Structure (SMILES) | observed | method | time | pIC50
C=CC(=O)Nc1cc(Nc2nc(Nc3cnn(C)c3)c3sccc3n2)c(OC)cc1N(C)CCN(C)C | cell growth or viability | MTT | – | < 4.30
COc1ccccc1/C=C/CNCC(O)COc1cccc2c1[nH]c1ccccc12 (stereo not drawn) | cell growth or viability | CCK-8 | 72 h | 4.95
CNC(=O)c1cc(Oc2ccc(NC(=O)Nc3ccc(Cl)c(C(F)(F)F)c3)cc2)ccn1 | cell growth or viability | MTT | 24 h | < 4.40
CCN(CC)C/C=N/NC(=O)Nc1cc2c(Nc3ccc(F)c(Cl)c3)ncnc2cc1OC | cell growth or viability | MTT | 72 h | 5.21
CC1=C(O)C(=O)C=C2C1=CC=C1[C@@]2(C)CC[C@@]2(C)[C@@H]3C[C@](C)(C(=O)OCCCn4ccc5ccccc54)CC[C@]3(C)CC[C@]12C | cell growth or viability | MTT | 48 h | < 4.00
Cc1c(OCC(F)(F)F)ccnc1COc1ccc(NC(=O)Nc2ccc(Cl)cc2)cc1 | cell growth or viability | MTT | 72 h | 5.62
CCCCNC(=O)NNC(=O)c1ccc(Nc2nccc(-c3ccccn3)n2)cc1 | cell growth or viability | MTT | 24 h | < 4.40
COc1ccccc1CCNCC(O)COc1cccc2[nH]c3ccccc3c12 (stereo not drawn) | cell growth or viability | CCK-8 | 72 h | 4.88
CCC(=O)Nc1cc(Nc2nc(N3CCOCC3)c3sccc3n2)c(OC)cc1N(C)CCN(C)C | cell growth or viability | MTT | – | < 4.30
Cc1cc(=O)[nH]n1C(=O)c1ccc(-n2c(C)ccc2C)cc1 | cell growth or viability | MTT | 72 h | 3.68
CC1=C(O)C(=O)C=C2C1=CC=C1[C@@]2(C)CC[C@@]2(C)[C@@H]3C[C@](C)(C(=O)OCCCCO)CC[C@]3(C)CC[C@]12C | cell growth or viability | MTT | 48 h | 5.51
C=CC(=O)Nc1cc(Nc2nc(N3CCc4sccc4C3)c3cccnc3n2)c(OC)cc1N1CCC(N(C)C)CC1 | cell growth or viability | MTT | – | 6.41
COc1c(C)cnc(COc2ccc(NC(=O)Nc3ccc(Cl)c(C(F)(F)F)c3)cc2)c1C | cell growth or viability | MTT | 72 h | 5.18
C=CC(=O)Nc1cc(Nc2nc(N3CCc4sccc4C3)c3cccnc3n2)c(OC)cc1N(C)CCN(C)C | cell growth or viability | MTT | – | 4.66
COc1ccccc1CCCNCC(O)COc1cccc2[nH]c3ccccc3c12 (stereo not drawn) | cell growth or viability | CCK-8 | 72 h | 4.93
O=C(NC(=S)NC1CCCCC1)c1ccc2ccccc2c1 | cell growth or viability | – | 48 h | 5.24
C=CC(=O)Nc1cccc(Nc2nc(Nc3ccc(OCCOC)cc3)ncc2F)c1 | cell growth or viability | – | – | 5.30
CCC(=O)Nc1cc(Nc2nc(N3CCc4sccc4C3)c3cccnc3n2)c(OC)cc1N1CCN(C(C)=O)CC1 | cell growth or viability | MTT | – | 5.15
CCOc1ccc(/C=C2\SC(=S)N(CC(=O)Nc3ccccc3)C2=O)cc1 | cell growth or viability | MTT | – | 4.99

Structure (SMILES) | observed | method | time | pIC50
O=C(NNC(=O)c1ccc(Nc2nccc(-c3ccc(Cl)cc3)n2)cc1)NC1CCCCC1 | cell growth or viability | MTT | 24 h | < 4.40
Cc1cccc(-n2ncc(Br)c(Br)c2=O)c1 | cell growth or viability | resazurin | 96 h | 5.79
CN(C)c1ccc2cc(C(=O)N[C@@H](CCCNC(=N)CCl)C(=O)NCc3ccccc3)ccc2c1 | cell growth or viability | – | 48 h | 5.01
O=C1Nc2ccc(F)cc2/C1=N/NC(=O)c1cc2ccccc2[nH]1 | cell growth or viability | – | – | < 4.52
CCN(CC)CCCn1cccc1/C=N/NC(=O)Nc1cc2c(Nc3ccc(F)c(Cl)c3)ncnc2cc1OC | cell growth or viability | MTT | 72 h | 5.62
CCc1c2c(nc3ccc(OC(=O)N4CCC(N5CCCCC5)CC4)cc13)-c1cc3c(c(=O)n1C2)COC(=O)[C@]3(O)CC | cell growth or viability | SRB | 72 h | 5.02
COc1cc2ncnc(Nc3ccc(F)c(Cl)c3)c2cc1NC(=O)N/N=C/c1cccn1CCN1CCN(C)CC1 | cell growth or viability | MTT | 72 h | 5.63
COc1cc(C=C(C(=O)/C=C/c2ccc(OC)c(OC)c2)C(=O)/C=C/c2ccc(OC)c(OC)c2)ccc1O | colony formation | – | 9 days | > 6.70
Cc1nc(Nc2ncc(C(=O)Nc3c(C)cccc3Cl)s2)cc(N2CCN(CCO)CC2)n1 | cell growth or viability | MTT | 48 h | 4.93
Cc1cc(C)n(-c2nc(NN=Cc3c[nH]c4ccccc34)nc(Nc3ccc(Br)cc3)n2)n1 | cell growth or viability | SRB | 72 h | 5.21
COc1cccc2c1C(=O)c1c(O)c3c(c(O)c1C2=O)C[C@@](O)(C(=O)CO)C[C@@H]3O[C@H]1C[C@H](N)[C@H](O)[C@H](C)O1 | cell growth or viability | – | 48 h | 6.25
COc1cc2ncnc(Nc3ccc(F)c(Cl)c3)c2cc1NC(=O)N/N=C/c1cccn1CCCN1CCCC1 | cell growth or viability | MTT | 72 h | 5.61
CCCCCCCCCCCC(=O)Oc1c(C)c(O)c(C(=O)/C=C/c2ccccc2)c(OC)c1C | cell growth or viability | SRB | 72 h | < 4.30
C=CC(=O)Nc1cc(Nc2nc(N3CCc4sccc4C3)c3cccnc3n2)c(OC)cc1N1CCN(C(C)=O)CC1 | cell growth or viability | MTT | – | < 4.30
CC(=O)O[C@H]1C(=O)[C@@]2(C)[C@H]([C@H](OC(=O)c3ccccc3)[C@]3(O)C[C@H](OC(=O)[C@H](O)[C@@H](NC(=O)c4ccccc4)c4ccccc4)C(C)=C1C3(C)C)[C@]1(OC(C)=O)CO[C@@H]1C[C@@H]2O | cell growth or viability | SRB | – | 8.60
CCN(CC)CCNC(=O)c1c(C)[nH]c(/C=C2\C(=O)Nc3ccc(F)cc32)c1C | cell growth or viability | – | – | 5.51
COCCCOc1ccnc(COc2ccc(NC(=O)Nc3ccc(Cl)c(C(F)(F)F)c3)cc2)c1C | cell growth or viability | MTT | 72 h | 5.21
O=C(N/N=C/c1cccn1CCCN1CCOCC1)Nc1cc2c(Nc3ccc(F)c(Cl)c3)ncnc2cc1O[C@H]1CCOC1 | cell growth or viability | MTT | 72 h | 5.25
CC(C)=CCC[C@](C)(O)[C@H]1CC[C@]2(C)[C@@H]1[C@H](O)C[C@@H]1[C@@]3(C)CC[C@H](O[C@@H]4O[C@H](CO)[C@@H](O)[C@H](O)[C@H]4O[C@@H]4O[C@H](CO)[C@@H](O)[C@H](O)[C@H]4O)C(C)(C)[C@@H]3CC[C@]12C | cell growth or viability | MTT | 72 h | < 4.00
